In brackets after ≈: the same amount, converted by molar mass.
Legend:
MCF7 [1] = experiment: Decrease in glutathione peroxidase level in human MCF7 cells; format: functional, cell-based
MCF7 [2] = experiment: Effect on RNA level in human MCF7 cells assessed per 10 '6 cells at 20 ug/ml after 24 hrs (reference value: 11.50 +/- 0.70 ug/10^6 cells); format: functional
Method in brief: (§1)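 After 24 h exposure of MCF-7 cells to compound at 2, 5, 10 or 20 µg/ml at 37 °C, nucleic acids were precipitated from cell homogenates. DNA was extracted and assayed by the Zhou et al. method, and RNA by a kit-derived procedure. Results given per 10⁶ cells as means ± S.E. of four experiments versus untreated control.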

MCF7 [3] = experiment: Effect on CAT level in human MCF7 cells assessed per mg protein at 2 ug/ml after 24 hrs (reference value: 7.90+/- 0.67 U/mg of protein); format: functional
MCF7 [4] = experiment: Effect on glutathione level in human MCF7 cells assessed per mg protein at 5 ug/ml by Ellman method after 24 hrs (reference value: 39.82 +/- 4.20 nmol/mg of protein); format: functional
MCF7 [5] = experiment: Decrease in RNA level in human MCF7 cells assessed per 10 '6 cells after 24 hrs relative to control; format: functional, cell-based; method in brief: as §1
MCF7 [6] = experiment: Effect on CAT level in human MCF7 cells assessed per mg protein at 20 ug/ml after 24 hrs (reference value: 7.90+/- 0.67 U/mg of protein); format: functional
MCF7 [7] = experiment: Effect on glutathione peroxidase level in human MCF7 cells assessed per mg protein at 2 ug/ml after 24 hrs (reference value: 11.20 +/- 1.36 U/mg of protein); format: functional
MCF7 [8] = experiment: Effect on RNA level in human MCF7 cells assessed per 10 '6 cells at 10 ug/ml after 24 hrs (reference value: 11.50 +/- 0.70 ug/10^6 cells); format: functional; method in brief: as §1
MCF7 [9] = experiment: Effect on CAT level in human MCF7 cells assessed per mg protein at 10 ug/ml after 24 hrs (reference value: 7.90+/- 0.67 U/mg of protein); format: functional
MCF7 [10] = experiment: Effect on glutathione level in human MCF7 cells assessed per mg protein at 20 ug/ml by Ellman method after 24 hrs (reference value: 39.82 +/- 4.20 nmol/mg of protein); format: functional
MCF7 [11] = experiment: Effect on hydrogen peroxide level in human MCF7 cells assessed per mg protein at 5 ug/ml by Wolf's method after 24 hrs (reference value: 12.50 +/- 1.54 nmol/mg of protein); format: functional
MCF7 [12] = experiment: Effect on SOD level in human MCF7 cells assessed per mg protein at 10 ug/ml after 24 hrs (reference value: 27.61+/- 3.72 U/mg of protein); format: functional
MCF7 [13] = experiment: Effect on glutathione level in human MCF7 cells assessed per mg protein at 2 ug/ml by Ellman method after 24 hrs (reference value: 39.82 +/- 4.20 nmol/mg of protein); format: functional
MCF7 [14] = experiment: Effect on CAT level in human MCF7 cells assessed per mg protein at 5 ug/ml after 24 hrs (reference value: 7.90+/- 0.67 U/mg of protein); format: functional
MCF7 [15] = experiment: Increase in SOD level in human MCF7 cells; format: functional, cell-based
MCF7 [16] = experiment: Decrease in CAT level in human MCF7 cells; format: functional, cell-based
MCF7 [17] = experiment: Effect on RNA level in human MCF7 cells assessed per 10 '6 cells at 2 ug/ml after 24 hrs (reference value: 11.50 +/- 0.70 ug/10^6 cells); format: functional; method in brief: as §1
MCF7 [18] = experiment: Increase in hydrogen peroxide level in human MCF7 cells; format: functional, cell-based
MCF7 [19] = experiment: Effect on glutathione peroxidase level in human MCF7 cells assessed per mg protein at 10 ug/ml after 24 hrs (reference value: 11.20 +/- 1.36 U/mg of protein); format: functional
MCF7 [20] = experiment: Decrease in DNA level in human MCF7 cells assessed per 10 '6 cells after 24 hrs relative to control; format: functional, cell-based; method in brief: as §1
MCF7 [21] = experiment: Effect on RNA level in human MCF7 cells assessed per 10 '6 cells at 5 ug/ml after 24 hrs (reference value: 11.50 +/- 0.70 ug/10^6 cells); format: functional; method in brief: as §1
MCF7 [22] = experiment: Effect on hydrogen peroxide level in human MCF7 cells assessed per mg protein at 20 ug/ml by Wolf's method after 24 hrs (reference value: 12.50 +/- 1.54 nmol/mg of protein); format: functional
MCF7 [23] = experiment: Effect on DNA level in human MCF7 cells assessed per 10 '6 cells at 20 ug/ml after 24 hrs (reference value: 6.80 +/- 0.70 ug/10^6 cells); format: functional; method in brief: as §1
MCF7 [24] = experiment: Effect on hydrogen peroxide level in human MCF7 cells assessed per mg protein at 2 ug/ml by Wolf's method after 24 hrs (reference value: 12.50 +/- 1.54 nmol/mg of protein); format: functional
MCF7 [25] = experiment: Effect on SOD level in human MCF7 cells assessed per mg protein at 20 ug/ml after 24 hrs (reference value: 27.61+/- 3.72 U/mg of protein); format: functional
MCF7 [26] = experiment: Effect on DNA level in human MCF7 cells assessed per 10 '6 cells at 2 ug/ml after 24 hrs (reference value: 6.80 +/- 0.70 ug/10^6 cells); format: functional; method in brief: as §1
MCF7 [27] = experiment: Effect on SOD level in human MCF7 cells assessed per mg protein at 2 ug/ml after 24 hrs (reference value: 27.61+/- 3.72 U/mg of protein); format: functional
MCF7 [28] = experiment: Decrease in glutathione level in human MCF7 cells; format: functional, cell-based
MCF7 [29] = experiment: Effect on DNA level in human MCF7 cells assessed per 10 '6 cells at 5 ug/ml after 24 hrs (reference value: 6.80 +/- 0.70 ug/10^6 cells); format: functional; method in brief: as §1
MCF7 [30] = experiment: Effect on hydrogen peroxide level in human MCF7 cells assessed per mg protein at 10 ug/ml by Wolf's method after 24 hrs (reference value: 12.50 +/- 1.54 nmol/mg of protein); format: functional
MCF7 [31] = experiment: Effect on glutathione peroxidase level in human MCF7 cells assessed per mg protein at 5 ug/ml after 24 hrs (reference value: 11.20 +/- 1.36 U/mg of protein); format: functional
MCF7 [32] = experiment: Effect on DNA level in human MCF7 cells assessed per 10 '6 cells at 10 ug/ml after 24 hrs (reference value: 6.80 +/- 0.70 ug/10^6 cells); format: functional; method in brief: as §1
MCF7 [33] = experiment: Effect on glutathione level in human MCF7 cells assessed per mg protein at 10 ug/ml by Ellman method after 24 hrs (reference value: 39.82 +/- 4.20 nmol/mg of protein); format: functional
MCF7 [34] = experiment: Effect on glutathione peroxidase level in human MCF7 cells assessed per mg protein at 20 ug/ml after 24 hrs (reference value: 11.20 +/- 1.36 U/mg of protein); format: functional
MCF7 [35] = experiment: Effect on SOD level in human MCF7 cells assessed per mg protein at 5 ug/ml after 24 hrs (reference value: 27.61+/- 3.72 U/mg of protein); format: functional
MCF7 [36] = experiment: Antiproliferative activity against human MCF7 cells after 24 hrs by MTT assay; format: functional, cell-based
Method in brief: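 MCF-7 cells (DMEM, 10% heat-inactivated FCS, penicillin/streptomycin, 37 °C, 5% CO2) plated at 0.65 × 10⁵ cells/well and given 24 h to attach. Exposed to compound or cisplatin at 2, 5, 10 or 20 µg/ml for 24 h at 37 °C. MTT added for 4 h, formazan dissolved in DMSO, absorbance read at 570 nm. Viability taken relative to untreated cells and IC50 derived.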

Which Activity (MCF7 [1]) does the source give for `Cc1nc(-n2ncc3c(=O)[nH]cnc32)c2c3c(sc2n1)CCc1ccccc1-3` here?
Its Activity is “Dose-dependent effect”.

And the Activity (MCF7 [2])?
Its Activity is 5.25 µg/10^6 cells.

What about the Activity (MCF7 [3]) of the same molecule?
The Activity was 4 U/mg protein.

What about the Activity (MCF7 [4]) of the same molecule?
Its Activity is 18.66 nmol.

What about the Activity (MCF7 [5]) of the same molecule?
The Activity was “Dose-dependent effect”.

What about the Activity (MCF7 [6]) of the same molecule?
The Activity was 2.3 U/mg protein.

What about the Activity (MCF7 [7]) of the same molecule?
The Activity was 6.9 U/mg protein.

And the Activity (MCF7 [8])?
The Activity was 5.81 µg/10^6 cells.

And the Activity (MCF7 [9])?
Its Activity is 2.8 U/mg protein.

And the Activity (MCF7 [10])?
Its Activity is 16 nmol.

And the Activity (MCF7 [11])?
The Activity was 40.6 nmol.

And the Activity (MCF7 [12])?
Its Activity is 240 U/mg protein.

And the Activity (MCF7 [13])?
Its Activity is 27.9 nmol.

And the Activity (MCF7 [14])?
The Activity was 3.6 U/mg protein.

What about the Activity (MCF7 [15]) of the same molecule?
The Activity was “Dose-dependent effect”.

What about the Activity (MCF7 [16]) of the same molecule?
Its Activity is “Dose-dependent effect”.

What about the Activity (MCF7 [17]) of the same molecule?
The Activity was 7.6 µg/10^6 cells.

And the Activity (MCF7 [18])?
Its Activity is “Dose-dependent effect”.

And the Activity (MCF7 [19])?
Its Activity is 3.11 U/mg protein.

And the Activity (MCF7 [20])?
The Activity was “Dose-dependent effect”.

And the Activity (MCF7 [21])?
The Activity was 6.4 µg/10^6 cells.

What about the Activity (MCF7 [22]) of the same molecule?
The Activity was 60.3 nmol.

What about the Activity (MCF7 [23]) of the same molecule?
The Activity was 2.7 µg/10^6 cells.

What about the Activity (MCF7 [24]) of the same molecule?
Its Activity is 32 nmol.

And the Activity (MCF7 [25])?
The Activity was 290 U/mg protein.

What about the Activity (MCF7 [26]) of the same molecule?
Its Activity is 4.2 µg/10^6 cells.

What about the Activity (MCF7 [27]) of the same molecule?
Its Activity is 95.6 U/mg protein.

What about the Activity (MCF7 [28]) of the same molecule?
Its Activity is “Dose-dependent effect”.

And the Activity (MCF7 [29])?
The Activity was 3.8 µg/10^6 cells.

What about the Activity (MCF7 [30]) of the same molecule?
Its Activity is 52 nmol.

And the Activity (MCF7 [31])?
The Activity was 5.5 U/mg protein.

And the Activity (MCF7 [32])?
Its Activity is 3 µg/10^6 cells.

What about the Activity (MCF7 [33]) of the same molecule?
The Activity was 17.7 nmol.

And the Activity (MCF7 [34])?
Its Activity is 2.65 U/mg protein.

What about the Activity (MCF7 [35]) of the same molecule?
Its Activity is 126 U/mg protein.

What about the Activity (MCF7 [36]) of the same molecule?
Its Activity is “Dose-dependent effect”.

What about the IC50 (MCF7 [36]; MCF7, 24 h) of the same molecule?
The IC50 was 4.4 µg/mL (≈ 11.4 µM).

Reference: ChEMBL document CHEMBL1759915, “Synthesis and anticancer effects of some novel pyrazolo[3,4-d]pyrimidine derivatives by generating reactive oxygen species in human breast adenocarcinoma cells” (Eur J Med Chem, 2011)
